From PubChem BioAssay
NRP1-CendR mod = modulators of CendR peptide binding to human neuropilin-1; O14786; FAM-RPARPAR peptide binding to NRP-1, fluorescence polarization; inhibition, % at 25 µM; actives 0.85% (n = 360,000);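 active means inhibition or corrected inhibition above about 18%, plus a signal ratio from 0.5 to 1.5, limit read from the data, passing the limit was not always enough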
Target sequence (O14786 whole entry, looked up): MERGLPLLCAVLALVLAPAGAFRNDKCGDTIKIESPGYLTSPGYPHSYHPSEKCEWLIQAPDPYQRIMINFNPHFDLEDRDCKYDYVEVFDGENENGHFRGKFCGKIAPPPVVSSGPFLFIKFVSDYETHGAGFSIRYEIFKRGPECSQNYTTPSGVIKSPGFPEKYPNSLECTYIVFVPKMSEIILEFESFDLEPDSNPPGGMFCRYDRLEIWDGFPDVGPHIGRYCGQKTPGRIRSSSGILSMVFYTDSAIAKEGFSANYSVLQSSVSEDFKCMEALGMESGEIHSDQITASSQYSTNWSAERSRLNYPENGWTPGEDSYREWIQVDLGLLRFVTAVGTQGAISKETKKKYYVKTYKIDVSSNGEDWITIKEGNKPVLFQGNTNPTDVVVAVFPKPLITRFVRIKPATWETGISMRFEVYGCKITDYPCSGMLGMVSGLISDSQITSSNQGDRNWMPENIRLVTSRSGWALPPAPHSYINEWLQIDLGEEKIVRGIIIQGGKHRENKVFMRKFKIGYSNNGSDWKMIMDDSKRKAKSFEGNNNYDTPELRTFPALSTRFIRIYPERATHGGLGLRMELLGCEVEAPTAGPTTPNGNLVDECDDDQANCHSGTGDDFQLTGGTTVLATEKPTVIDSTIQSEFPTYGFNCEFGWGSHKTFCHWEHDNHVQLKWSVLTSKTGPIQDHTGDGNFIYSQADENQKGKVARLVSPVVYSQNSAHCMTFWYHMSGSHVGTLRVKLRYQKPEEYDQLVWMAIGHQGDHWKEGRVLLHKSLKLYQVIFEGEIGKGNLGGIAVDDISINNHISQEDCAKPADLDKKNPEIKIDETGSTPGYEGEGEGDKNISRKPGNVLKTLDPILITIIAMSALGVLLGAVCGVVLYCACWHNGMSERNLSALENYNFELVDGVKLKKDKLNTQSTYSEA
hiPSC survival = increases survival of single human iPS cells | actives 0.044% (n = 360,000) | survival enhancement, % at 20 µM | AID 602274 | hiPSC single-cell survival, ATPlite luminescence; 100% = ROCK inhibitor wells, 0% = DMSO; in the data active means survival enhancement above about 18%;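 further: cells exposed to compounds for 16 hours before the ATP read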
MT1-MMP act inh = inhibitors of human MT1-MMP activation | P50281 | HT1080 RFP-PRO-GFP cells, GFP/RFP ratio fluorescence, overnight; percent of plate control window, DMSO zero | GFP/RFP ratio change, % at 20 µM | actives 0.061% (n = 360,000) | AID 651647;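 active means GFP/RFP ratio change of at least 30% with cell ATP level not reduced by more than half and red fluorescence within 50% of control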
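Material – HT1080 RFP-PRO-GFP cells · Control set – DMSO wells and RFP-L50D-GFP cells · Incubation – overnight cell settling, then overnight compound exposure, 37 °C, 5% CO2 · Compound dosing – single-point 20 µM compound, 1% DMSO · Read-out – GFP/RFP fluorescence ratio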
SKN-1 block = inhibitors of C. elegans SKN-1 | C. elegans VP596 Pgst-4::GFP/RFP ratio, acrylamide-induced, 24 h | actives 0.49% (n = 360,000) | inhibition, % at 21.8 µM | AID 624304;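 active means interference check ratio from 0.5 to 1.5 plus GFP to RFP signal ratio inhibition reaching or exceeding a fixed threshold, cut at about 30% in these data, passing the limit was not always enough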
The depositor's hits bear a star; nt = no result shown. Shown are actives, neighbours in structure and some others; about 1.4% of the full set was active somewhere.

SMILES	NRP1-CendR mod	hiPSC survival	MT1-MMP act inh	SKN-1 block
Cc1cccnc1NC(=O)c1ccco1	21.6*	-0.4	-1.3	-1.7
COc1ccc(N2CCN(C(=O)COC(=O)CSc3ccccc3)CC2)cc1	-4.5	0.5	6.4	9.3
O=C(Nc1ccc(F)cc1)c1ccc(S(=O)(=O)N2CCOCC2)o1	25.4*	-0.6	4.4	-3.0
CN(C)c1ccc2nc3ccc(=[N+](C)C)cc-3sc2c1	13.2	-2.3	-8.9	37.0*
Cn1c(=O)c2[nH]c(SCCN3CCOCC3)nc2n(C)c1=S	4.4	0.7	3.9	10.5
O=C(CC1(O)C(=O)Nc2cc(Cl)cc(Cl)c21)c1ccccc1O (stereo not drawn)	43.3*	-0.8	7.9	6.8
Cn1c(SCc2nc3ccccc3s2)nnc1-c1cccs1	43.7*	-1.3	-5.4	6.6
O=C(Nc1ccc(-c2cn3ccsc3n2)cc1)C1COc2ccccc2O1 (stereo not drawn)	-11.9	-3.0	0.3	35.9*
CCOc1ccc(S(=O)(=O)NCCOC)cc1C	2.0	1.7	2.4	2.9
CC(/C=N/N1CCN(c2ccccc2)CC1)=C\c1ccccc1	-10.2	2.1	-1.0	3.8
Cc1nn(C(C)C(=O)NCCc2ccco2)c(=O)c2nn(-c3ccccc3)c(C)c12 (stereo not drawn)	5.5	-0.5	-1.6	15.0
O=C1C(NS(=O)(=O)c2ccccc2)=C(N2CCN(c3ccc(F)cc3)CC2)C(=O)c2ccccc21	0.4	-0.4	14.2	8.3
CCN1CCN(S(=O)(=O)c2ccc(Cl)c(C(=O)NC3CCCC3)c2)CC1	8.2	-0.3	3.7	0.6
COc1cc(OC)c(OC)cc1CN1CCN(Cc2ccc(SC)cc2)CC1	10.3	-1.1	4.1	-2.8
O=C(COC(=O)c1ccc(F)c([N+](=O)[O-])c1)NC(=O)NCc1ccccc1	22.4*	-0.4	3.3	-4.1
COC(=O)c1ccc(CN2C(=O)c3ccccc3C2=O)cc1	-3.7	-0.6	-1.9	9.4
COc1ccc(C(=O)Nc2cc3c(cc2N2CCCCC2)n(C)c(=O)n3C)cc1OC	4.0	-0.4	-4.4	15.4
Cc1cc(NC(=O)c2ccco2)ccc1-n1cnnn1	8.8	-2.8	2.6	61.3*
CCOC(=O)C1=C(CSc2nc(-c3ccccc3)ccc2C#N)OC(N)=C(C#N)C1c1ccc(OC)cc1 (stereo not drawn)	-69.4	-2.3	-41.6	43.2*
COc1ccc(-c2noc(C(=O)NCc3ccc(F)cc3)n2)cc1OC	36.7*	-2.6	-1.4	6.1
CC(C)(C(N)=O)c1ccccc1	-1.6	-0.5	3.4	12.0
O=C(CCCC(=O)NCC1CCCO1)NCC1CCCO1 (stereo not drawn)	26.3*	-0.7	-0.7	14.8
CCn1nc(C)c(Br)c1-c1nc(CS(=O)(=O)c2ccc(F)cc2)no1	9.6	0.1	8.0	4.1
CCN(c1cccc(C)c1)S(=O)(=O)c1ccc(-n2cccn2)cc1	22.4*	-0.5	1.1	6.0
CCOc1ccccc1NC(=O)Cn1c(=O)oc2ccccc21	-9.1	-0.4	-5.0	8.7
SMILES	NRP1-CendR mod	hiPSC survival	MT1-MMP act inh	SKN-1 block
COc1cc(COc2ccc(S(=O)(=O)N3CCOCC3)cc2[N+](=O)[O-])ccc1OC(F)F	3.4	1.3	2.7	-12.1
CCCCOc1ccc(OCCCN2CCOCC2)cc1	10.9	-1.3	3.2	-3.0
CN(C)c1ccc(Cl)cc1N	27.6*	0.1	nt	-7.5
CCCS(=O)(=O)c1nc(S(=O)(=O)c2ccc(C)cc2)c(NCCCN(C)C)s1	0.2	6.2	-3.1	3.2
CN1CCC(=O)N(CCSc2ccccc2)CC1	3.2	1.0	-0.4	14.3
CN(C(=O)OC(C)(C)C)c1ccc(-c2nc3ccccc3s2)cc1	2.5	-3.5	5.9	43.4*
Cc1ccc(C(C(=O)NC2CCCCC2)N(C(=O)CCCC(=O)Nc2ccccn2)c2ccc3c(c2)OCCO3)cc1 (stereo not drawn)	8.4	1.9	-4.7	6.4
O=C1c2ccc(Cl)cc2S(=O)(=O)c2cccc(C(=O)N3CCC(Cc4ccccc4)CC3)c21	25.8*	-3.6	-1.5	-6.5
CCCCN(CCCC)Cc1cc(=O)oc2cc(C)c(Cl)cc12	-3.1	-2.2	-5.1	1.5
CC(=O)N1CCc2cc(S(=O)(=O)N3CCCCC3C)ccc21 (stereo not drawn)	34.6*	0.8	5.6	-9.5
O=C(COc1ccc(Br)cc1)Nc1nnc(C2CC2)s1	10.8	-1.4	-4.3	-0.9
c1ccc(-n2nnc(-c3nccs3)n2)cc1	23.7	-0.2	-2.3	36.4*
CC(=O)c1cccc(NS(=O)(=O)c2ccc3c(c2)oc(=O)n3C)c1	2.8	-2.4	4.5	36.8*
CCOC(=O)[C@]12CCC=C1N(Cc1cccc3ccccc13)C(=O)[C@H](CC(=O)N1CCCCC1)C2	11.3	-0.7	-3.8	13.9
Cc1ccc(NC(=S)c2nc3ccccc3s2)cc1	0.2	-3.6	1.4	35.3*
O=C(Nc1ccc(S(=O)(=O)N2CCOCC2)cc1)c1cc(S(=O)(=O)N2CCOCC2)ccc1Cl	-5.5	1.0	2.4	-10.5
CCNc1c(C(=O)O)ccc2c1C(=O)c1ccccc1C2=O	2.2	0.0	16.4	13.8
COc1cccc2c1NC(C(=O)O)C1CC=CC21 (stereo not drawn)	42.1*	4.6	11.0	0.7
CCc1[nH]nc2c1C(c1ccc(Br)s1)C(C#N)=C(N)O2 (stereo not drawn)	-1.2	0.3	5.5	1.8
CCC(=O)OCC(=O)N=c1sccn1Cc1ccccc1Cl	26.1*	-0.3	3.0	10.8
COc1cccc(CNC(=O)CCC2CCCN(C(=O)c3cscn3)C2)c1 (stereo not drawn)	-11.9	-0.1	2.3	-10.9
O=C(CNCc1ccc(F)cc1)Nc1ccc(S(=O)(=O)N2CCOCC2)cc1	-0.7	0.0	-0.1	13.8
Cc1c(C(=O)N(C)Cc2ccccc2)oc2ccc(S(=O)(=O)N3CCCC3)cc12	24.6*	-0.5	11.0	12.1
CCn1nc(NC(=O)c2ccccn2)c2cc3cccc(C)c3nc21	-9.4	-0.2	1.3	6.9
CCOC(=O)C1CCCN(CCC(=O)Nc2ccccc2C)C1 (stereo not drawn)	22.6*	0.6	0.5	0.2
SMILES	NRP1-CendR mod	hiPSC survival	MT1-MMP act inh	SKN-1 block
CCOC(=O)C1CCCN(C(=O)c2cccc([N+](=O)[O-])c2C)C1 (stereo not drawn)	4.1	-0.7	-3.8	-1.5
O=[N+]([O-])c1ccc(N=Nc2ccc(O)cc2O)cc1	5.6	-1.9	1.3	-4.1
CN1CCN(C(=O)/C=C\c2ccc(Cl)cc2)CC1	-11.6	0.0	-0.5	-10.6
C/C(=N\NC(=O)c1cccc([N+](=O)[O-])c1)c1cccs1	-3.2	-0.5	2.6	-7.3
CS(=O)(=O)N(CC(=O)N1CCN(c2cccc(Cl)c2)CC1)C1CCCCC1	18.8*	-1.8	-6.2	-14.2
COc1ccc(C)cc1N(CC(=O)N1CCc2ccccc2C1)S(C)(=O)=O	26.5*	-0.1	-3.8	7.7
COC(=O)c1ccc(C)c(NC(=O)Cc2coc3cc(OC)ccc23)c1	31.7*	-0.8	2.5	-7.3
CN1Cc2c(N)cccc2C(c2ccccc2)C1 (stereo not drawn)	30.1*	-0.4	-12.7	6.7
Cn1nnnc1SCC(=O)N1CCN(c2cccc(Cl)c2)CC1	8.4	1.5	-0.3	39.5*
